Screens: PubChem, several laboratories
In the library only some 3.3% were active in any assay of this set; here they are far more common.
ABCB1 block – human ABCB1 inhibition, ABCG2 as counter-screen. CCRF-Adr cells, JC-1 efflux, flow cytometry. AID 1326. hit rate 0.067% among 190,000. inhibition, % at 6.6 µM; in the data active = inhibition above about 40%;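 note: higher value means more JC-1 retained so stronger ABCB1 efflux block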
ABCG2 block – blocks JC-1 efflux by human ABCG2 transporter; Q9UNQ0; IgMXP3 cells, flow cytometry; inhibition, % at 6.6 µM; hit rate 0.1% among 190,000;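 active = inhibition above 80%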
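Assay system – ABCG2 IgMXP3 and barcoded ABCB1 CCRF-Adr cell mix · Input – 3 million cells/mL in well · Reagent – JC-1 fluorescent substrate · Compound – single test compound dose, 6.6 µM final · Timing – 10 min exposure at 25 °C with rotation, no wash · Detection – flow cytometry of retained JC-1 fluorescence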
Cl transport mod – KCC2 (human) Cl- transport modulation; Q9H2X9; KCC2 cells, thallium flux FluoZin-2 fluorescence; B-score of Tl+ flux slope (higher = more flux/activation; lower = inhibition) at 10 µM; hit rate 2.2% among 190,000;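 active = thallium flux slope and its plate-corrected score both differing from the plate sample mean at a set confidence after two filtering rounds, in either direction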;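 note: slope of fluorescence scaled to starting intensity during 10 to 20 s after thallium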
ROMK mod – modulates human ROMK potassium channel activity; P48048; Tet-inducible ROMK, thallium flux fluorescence; actives lie on both sides; B-score at 10 µM; hit rate 2% among 130,000; AID 1918;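 active = signal ratio slope over the read window, or its plate-corrected B-score, at least 3 SD from the plate mean, either direction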;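 note: B-score of the F/F0 ratio slope over 7 to 12 s after thallium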
PMI act satM6P – PMI (human) activation, high substrate; P34949; coupled PMI enzyme assay, resazurin fluorescence, 20 min; stronger effect = higher value; 1 = untreated enzyme, 0 = substrate-free blank; activation factor at 20 µM; hit rate 0.34% among 190,000;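 active = activation factor of 2 or more at 20 µM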
Target sequence (P34949 whole entry, looked up): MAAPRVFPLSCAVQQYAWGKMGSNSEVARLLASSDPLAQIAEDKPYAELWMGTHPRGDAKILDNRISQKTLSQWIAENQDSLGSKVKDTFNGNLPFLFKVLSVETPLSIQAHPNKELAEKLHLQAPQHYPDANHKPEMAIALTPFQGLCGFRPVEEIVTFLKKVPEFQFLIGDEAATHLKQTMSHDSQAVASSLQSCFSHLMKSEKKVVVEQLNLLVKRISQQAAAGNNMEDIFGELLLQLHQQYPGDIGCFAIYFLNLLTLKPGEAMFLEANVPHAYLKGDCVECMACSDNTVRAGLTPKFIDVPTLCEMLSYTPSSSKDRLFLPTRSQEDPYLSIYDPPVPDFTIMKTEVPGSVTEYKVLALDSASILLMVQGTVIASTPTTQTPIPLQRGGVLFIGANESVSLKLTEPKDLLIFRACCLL
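assay system = human phosphomannose isomerase with PGI, G6PDH, diaphorase coupling enzymes | quantity = 15 ng/mL PMI | incubation = enzyme reaction with compound 20 min at room temperature | medium = HEPES pH 7.4 buffer with MgCl2 and Tween-20 | compound dosing = one concentration, 20 µM, in 1% DMSO | measured by = Diaphorase-driven resazurin-to-resorufin fluorescence, excitation 544, emission 590 nm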
PMI act – phosphomannose isomerase (human) activation; purified human PMI, coupled resazurin fluorescence, 20 min; stronger effect = higher value; 1 = vehicle control, 0 substrate-free wells; activation factor at 20 µM; hit rate 0.005% among 190,000; AID 1214;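 active = activation factor of 2 or more at 20 µM, relative to plate controls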
KCC2 secondary – confirmation of human KCC2 transport modulators. shares compounds with Cl transport mod. normalised thallium flux (F/F0 slope) at 10 µM. HEK293-KCC2, thallium flux, FluoZin2 fluorescence; stronger effect = higher value. hit rate 15% among 3,700;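 active = thallium flux slope above the same plate's solvent-only control mean plus 3 SD; inconclusive = the two replicate wells disagree; inactive = no significant difference from solvent-only control wells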
KCC2 bumet counter – bumetanide-insensitive thallium flux in KCC2 cells with ouabain, counter-screen. shares compounds with Cl transport mod. HEK293-KCC2 + bumetanide/ouabain, thallium flux FluoZin2; stronger effect = higher value. normalized thallium flux at 10 µM. hit rate 49% among 3,700. AID 1714;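 active = thallium entry rate above the same plate's blocked-transporter control wells by more than 3 SD; inconclusive = the two repeat wells disagree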;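 note: raw slope of fluorescence over initial fluorescence between 10 and 20 s after thallium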
KCC2 sec2 – KCC2 (human) modulation, second secondary assay; shares compounds with Cl transport mod; HEK293-KCC2, thallium flux FluoZin2 fluorescence; actives lie on both sides; F/F0 rise rate, 10–20 s post-thallium; normalized thallium flux at 10 µM; hit rate 23% among 3,700;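 active = thallium flux slope more than 3 SD above or below the plate's solvent-only control mean, mostly below; inconclusive = the two repeat wells disagreed; inactive = no significant shift from solvent-only controls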
HEK counter1 – counter-screen for KCC2 modulators: effect in parental HEK293 cells | shares compounds with Cl transport mod | thallium flux FluoZin2, ouabain; baseline-ratio fluorescence slope, 10–20 s after thallium | thallium flux rate (normalised fluorescence) at 10 µM | hit rate 46% among 3,700;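 active = thallium flux rate significantly above the same plate's solvent-only control wells, beyond their mean plus 3 SD; inconclusive = the two replicate wells gave conflicting results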
KCC2 retest ouab – KCC2 (human) modulation, ouabain retest | raw Tl+ flux slope (below DMSO = inhibition, above = activation) at 10 µM | HEK293-KCC2, thallium flux FluoZin2 fluorescence; bidirectional: low = inhibitor, high = activator | shares compounds with Cl transport mod | hit rate 48% among 3,700 | AID 1717;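 active = thallium flux slope beyond 3 SD from same-plate DMSO control mean in most replicates, usually higher, sometimes lower; inconclusive = repeat tests gave conflicting results; inactive = no significant difference from controls in most replicates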;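 note: slope of initial-normalized fluorescence between seconds 10 and 20 after thallium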
HEK293 Tl flux2 – counter-screen for KCC2 modulators: effect in parental HEK293 cells. shares compounds with Cl transport mod. thallium flux FluoZin-2 fluorescence slope. thallium flux slope at 10 µM. hit rate 33% among 3,700. AID 1718;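 active = thallium flux slope above the same plate's solvent-control mean plus 3 SD in both duplicate wells; inconclusive = duplicate wells that disagreed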;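 note: run without ouabain in cells lacking the KCC2 cotransporter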
Numbers stand for hits; n = inactive; u = inconclusive; x = no result shown.

SMILES	ABCB1 block	ABCG2 block	Cl transport mod	ROMK mod	PMI act satM6P	PMI act	KCC2 secondary	KCC2 bumet counter	KCC2 sec2	HEK counter1	KCC2 retest ouab	HEK293 Tl flux2
CS(=O)(=O)N(CC(=O)NC1CCCC1)Cc1ccc(Cl)cc1	n	n	n	n	n	n	x	x	x	x	x	x
O=C(N/N=C/c1cc(Br)c(Br)s1)c1ccncc1	n	n	6.51	x	n	n	n	0.0145	n	0.00968	u	n
C=CCNC(=S)Nc1sc2c(c1C#N)CCCC2	n	n	13.1	n	n	n	n	0.0211	n	0.0178	0.0272	0.0124
O=C(CN1CCN(c2ccc(O)cc2)CC1)NC(=O)NCc1ccco1	n	n	n	x	n	n	x	x	x	x	x	x
COc1ccc(NS(=O)(=O)c2ccc3nc(COc4ccc(C#N)cc4)[nH]c3c2)cc1	n	n	n	n	n	n	x	x	x	x	x	x
Cn1[nH]c(CSc2ccc(Cl)cc2)cc1=O	n	n	n	n	n	n	x	x	x	x	x	x
CCc1ccc(OCCNC(=O)c2ccccc2SCc2ccccc2)cc1	n	n	x	x	n	n	n	u	0.024	n	0.0146	n
Cc1ccc(NC(=O)CSc2nnc(-c3ccncc3)n2C)cc1S(=O)(=O)N1CCOCC1	n	n	x	n	n	n	x	x	x	x	x	x
CCOCCCNC(=S)N1CCCN(c2nc3c(C)c(C)ccc3cc2C#N)CC1	n	n	n	n	x	x	x	x	x	x	x	x
CCCNC(=O)c1ccccc1NC(=O)COc1ccc(OC)cc1	n	n	6.5	n	n	n	n	u	n	n	n	n
CCCCCCC(C)OC(=O)c1ccccc1C(=O)O (configuration not stated)	x	x	n	x	x	x	x	x	x	x	x	x
FC(F)(F)c1ccc(Cl)c(NC(=S)NC2CC2)c1	n	n	4.2	n	n	n	n	n	n	n	n	n
COc1cc(/C=N/NC(=O)c2c(C)nnn2-c2nonc2N)ccc1O	n	n	4.72	n	n	n	n	n	n	n	n	n
CN(C)S(=O)(=O)c1ccc(NC(=O)CSc2ncnc3ccccc23)cc1	n	n	-4.04	x	n	n	n	n	0.0263	n	0.0149	n
CC(C)Cn1c(=O)c(C(=O)NCc2ccccn2)c(O)c2ccccc21	n	n	n	n	n	n	x	x	x	x	x	x
C/C(=N\NC(=O)c1nc2ccccn2c1C)c1cc2ccccc2o1	n	n	16	n	n	n	n	0.065	0.047	0.036	0.05	0.039
CCOC(=O)Cn1c(=S)[nH]c2c(oc3ccc(Cl)cc32)c1=O	n	n	x	n	n	n	0.0219	0.0414	n	0.0198	0.0396	0.0143
CC(C)(C)C(=O)OCc1nc(-c2ccc(C(F)(F)F)cc2)cs1	x	x	n	x	x	x	x	x	x	x	x	x
CCOC(=O)N1CCC(NC(=O)C(NC(=O)C2CCC(C)CC2)C(C)CC)CC1 (configuration not stated)	n	n	n	n	n	n	x	x	x	x	x	x
Clc1cccc(CN2CCCCCCC2)c1Cl	n	n	n	x	n	n	x	x	x	x	x	x
